ChEMBL document CHEMBL1764974, “The discovery of phthalazinone-based human H1 and H3 single-ligand antagonists suitable for intranasal administration for the treatment of allergic rhinitis” (J Med Chem, 2011)

Columns and labels:
Hepatocyte = assay: Metabolic stability in human hepatocytes; type: ADME, cell-based
[1] = Clearance in CD rat at 3 mg/kg, po and 1 mg/kg, iv; type: ADME, organism-based; conditions: in vivo
In short: (§1)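 Male CD rats dosed 3.0 mg/kg po and 1.0 mg/kg iv, groups of 3 or 7 animals. Clearance, Vss, t1/2 and F are reported with ranges, and clearance is also expressed as % of liver blood flow.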

Cytochrome P450 2C19 = Cytochrome P450 2C19 (Homo sapiens, UniProt P33261); assay: Inhibition of CYP2C19; type: ADME
Histamine H1 receptor [2] = target: T1, Histamine H1 receptor (Homo sapiens, UniProt P35367); assay: Antagonist activity at human recombinant histamine H1 receptor expressed in intact CHO cells assessed as inhibition of histamine-induced cellular calcium mobilization by FLIPR assay; type: functional, cell-based
In short: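 Human recombinant H1 receptor in intact CHO cells; inhibition of agonist-induced calcium mobilization read with Fluo-4AM in FLIPR. EC50 came from a four-parameter logistic fit, and pA2 = log(DR−1) − log[B], where DR is the EC50 ratio versus control.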

[3] = target: T2, Voltage-gated inwardly rectifying potassium channel KCNH2 (Homo sapiens, UniProt Q12809); assay: Inhibition of human ERG by patch clamp assay
Canis familiaris = assay: Liver blood flow in Beagle dog at 3 mg/kg, po and 1 mg/kg, iv; type: ADME, organism-based, Canis lupus familiaris; conditions: in vivo
In short: (§2)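 Male Beagle dogs (n = 3) dosed 3.0 mg/kg po and 1.0 mg/kg iv. Clearance, Vss, t1/2 and F are given with ranges, and clearance as % of liver blood flow. Unchanged drug excreted in urine was measured over 24 h.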

[4] = Volume of distribution at steady state in Beagle dog at 3 mg/kg, po and 1 mg/kg, iv; type: ADME, organism-based, Canis lupus familiaris; conditions: in vivo, read-out: Vdss; in short: as §2
Cavia porcellus = assay: Antiallergic rhinitis activity in conscious guinea pig assessed as duration of inhibition of histamine-induced nasal congestion at 0.1 to 1 mg/ml administered intranasally; type: functional
[5] = target: T3, Alpha-1B adrenergic receptor (Homo sapiens, UniProt P35368); assay: Binding affinity to human adrenergic Alpha-1B receptor expressed in rat intact fibroblasts
T3 sequence (P35368 whole entry): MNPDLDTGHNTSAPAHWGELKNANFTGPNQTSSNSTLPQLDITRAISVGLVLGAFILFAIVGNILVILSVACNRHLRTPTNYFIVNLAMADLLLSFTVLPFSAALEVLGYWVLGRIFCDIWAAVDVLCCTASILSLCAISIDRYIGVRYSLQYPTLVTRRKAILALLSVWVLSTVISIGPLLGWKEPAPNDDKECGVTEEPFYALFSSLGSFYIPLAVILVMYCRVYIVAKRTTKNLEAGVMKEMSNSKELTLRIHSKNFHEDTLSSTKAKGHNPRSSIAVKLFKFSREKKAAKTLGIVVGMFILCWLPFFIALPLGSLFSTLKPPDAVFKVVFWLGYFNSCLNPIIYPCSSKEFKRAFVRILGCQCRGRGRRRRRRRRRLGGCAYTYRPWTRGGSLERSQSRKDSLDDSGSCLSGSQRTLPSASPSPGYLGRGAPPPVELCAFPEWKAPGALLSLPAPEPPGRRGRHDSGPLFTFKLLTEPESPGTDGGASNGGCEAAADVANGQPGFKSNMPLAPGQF
In short: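 Plate-based calcium imaging in intact Rat1 fibroblasts expressing the human α1B adrenoceptor.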

Histamine H4 receptor = Histamine H4 receptor (Homo sapiens, UniProt Q9H3N8); assay: Binding affinity to human histamine H4 receptor
[6] = target: T4, Alpha-1A adrenergic receptor (Homo sapiens, UniProt P35348); assay: Binding affinity to human adrenergic alpha1A receptor expressed in rat intact fibroblasts
T4 sequence (P35348 whole entry): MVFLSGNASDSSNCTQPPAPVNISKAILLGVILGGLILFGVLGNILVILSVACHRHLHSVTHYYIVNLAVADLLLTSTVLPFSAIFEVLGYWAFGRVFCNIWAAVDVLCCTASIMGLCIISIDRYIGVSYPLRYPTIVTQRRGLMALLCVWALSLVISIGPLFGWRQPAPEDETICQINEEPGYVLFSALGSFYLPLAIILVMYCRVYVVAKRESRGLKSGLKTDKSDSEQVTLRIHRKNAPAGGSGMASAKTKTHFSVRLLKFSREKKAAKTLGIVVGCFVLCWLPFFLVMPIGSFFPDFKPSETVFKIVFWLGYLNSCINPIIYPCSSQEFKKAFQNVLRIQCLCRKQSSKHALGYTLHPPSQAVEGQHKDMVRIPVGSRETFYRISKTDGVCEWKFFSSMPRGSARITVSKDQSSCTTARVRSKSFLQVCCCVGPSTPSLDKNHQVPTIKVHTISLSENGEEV

Cytochrome P450 2C9 = Cytochrome P450 2C9 (Homo sapiens, UniProt P11712); assay: Inhibition of CYP2C9; type: ADME
Histamine H2 receptor = Histamine H2 receptor (Homo sapiens, UniProt P25021); assay: Binding affinity to human histamine H2 receptor
Cytochrome P450 3A4 = Cytochrome P450 3A4 (Homo sapiens, UniProt P08684); assay: Inhibition of CYP3A4; type: ADME
[7] = Volume of distribution at steady state in CD rat at 3 mg/kg, po and 1 mg/kg, iv; type: ADME, organism-based; conditions: in vivo, read-out: Vdss; in short: as §1
Liver microsomes [8] = assay: Metabolic stability in human liver microsomes; type: ADME, Microsome
[9] = Unchanged drug level in Beagle dog urine at 3 mg/kg, po and 1 mg/kg, iv after 24 hrs; type: ADME, organism-based, Canis lupus familiaris; conditions: read-out: Activity; in short: as §2
[10] = Ratio of drug level in brain to blood in CD rat at 1 mg/kg, iv; type: ADME, organism-based; parameters: dose 1 mg/kg, route intravenous; conditions: read-out: BBR
Rattus norvegicus = assay: Liver blood flow in CD rat at 3 mg/kg, po and 1 mg/kg, iv; type: ADME, organism-based; conditions: in vivo; in short: as §1
[11] = Half life in Beagle dog at 3 mg/kg, po and 1 mg/kg, iv; type: ADME, organism-based, Canis lupus familiaris; conditions: in vivo; in short: as §2
[12] = target: T2, Voltage-gated inwardly rectifying potassium channel KCNH2; assay: Displacement of labeled dofetilide human ERG
Liver = assay: Metabolic stability in dog liver microsomes; type: ADME, Canis lupus familiaris, Microsome
Heart = assay: Cardiotoxicity in rabbit heart assessed as induction of QT interval prolongation; type: toxicity, tissue-based, Oryctolagus cuniculus
Liver microsomes [13] = assay: Metabolic stability in rat liver microsomes; type: ADME, Microsome
[14] = Oral bioavailability in CD rat at 3 mg/kg; type: ADME, organism-based; conditions: in vivo; in short: as §1
Cytochrome P450 2D6 = Cytochrome P450 2D6 (Homo sapiens, UniProt P10635); assay: Inhibition of CYP2D6; type: ADME
Histamine H1 receptor [15] = target: T1, Histamine H1 receptor; assay: Antagonist activity at human recombinant histamine H1 receptor expressed in intact CHO cells assessed as inhibition of histamine-induced cellular calcium mobilization at 100 nM after 30 mins by FLIPR assay; type: functional, cell-based; conditions: read-out: pA2 (converted)
In short: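 Intact CHO cells expressing recombinant human H1; Fluo-4AM calcium dye read on FLIPR. Histamine concentration-response curves run without or with antagonist at a single 100 nM, 30 min incubation. EC50 from four-parameter logistic fit; pA2 = log(DR-1) - log[B], DR being EC50 with antagonist over control EC50.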

[16] = Oral bioavailability in Beagle dog at 3 mg/kg; type: ADME, organism-based, Canis lupus familiaris; conditions: in vivo; in short: as §2
Cytochrome P450 1A2 = target: T5, Cytochrome P450 1A2 (Homo sapiens, UniProt P05177); assay: Inhibition of CYP1A2; type: ADME
T5 sequence (P05177 whole entry): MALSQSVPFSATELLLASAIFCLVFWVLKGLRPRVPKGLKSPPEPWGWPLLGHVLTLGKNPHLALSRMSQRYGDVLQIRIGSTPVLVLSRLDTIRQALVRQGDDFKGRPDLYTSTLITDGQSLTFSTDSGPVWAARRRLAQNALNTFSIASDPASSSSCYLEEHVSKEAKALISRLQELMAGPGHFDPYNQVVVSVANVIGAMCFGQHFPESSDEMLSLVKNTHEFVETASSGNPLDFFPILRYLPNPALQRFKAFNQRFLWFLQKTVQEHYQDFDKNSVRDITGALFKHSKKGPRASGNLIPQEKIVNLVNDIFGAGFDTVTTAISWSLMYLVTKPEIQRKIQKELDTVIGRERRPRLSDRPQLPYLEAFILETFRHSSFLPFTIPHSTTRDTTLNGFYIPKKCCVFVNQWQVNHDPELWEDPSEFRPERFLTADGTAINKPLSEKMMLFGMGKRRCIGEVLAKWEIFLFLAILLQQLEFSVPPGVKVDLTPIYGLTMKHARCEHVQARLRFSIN

[17] = Half life in CD rat at 3 mg/kg, po and 1 mg/kg, iv; type: ADME, organism-based; conditions: in vivo; in short: as §1
[18] = Clearance in Beagle dog at 3 mg/kg, po and 1 mg/kg, iv; type: ADME, organism-based, Canis lupus familiaris; conditions: in vivo; in short: as §2
[19] = Lipophilicity, log D of the compound; type: physicochemical; conditions: octanol/water; read-out: logD
[20] = Solubility of the compound in phosphate buffered saline at pH 7.4; type: physicochemical

T1 sequence (P35367 whole entry): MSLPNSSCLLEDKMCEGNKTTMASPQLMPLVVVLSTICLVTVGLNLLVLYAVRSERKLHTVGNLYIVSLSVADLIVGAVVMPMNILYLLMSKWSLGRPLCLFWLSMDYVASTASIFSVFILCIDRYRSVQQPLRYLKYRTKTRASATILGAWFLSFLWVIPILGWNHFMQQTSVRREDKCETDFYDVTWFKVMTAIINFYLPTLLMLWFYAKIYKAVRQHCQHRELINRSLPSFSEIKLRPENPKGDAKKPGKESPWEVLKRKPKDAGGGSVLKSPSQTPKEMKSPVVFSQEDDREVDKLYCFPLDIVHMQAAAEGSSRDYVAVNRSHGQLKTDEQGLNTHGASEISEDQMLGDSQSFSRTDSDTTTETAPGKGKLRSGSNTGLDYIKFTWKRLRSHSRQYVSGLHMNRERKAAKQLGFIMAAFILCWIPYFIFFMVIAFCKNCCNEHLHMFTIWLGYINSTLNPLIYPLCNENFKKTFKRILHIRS
T2 sequence (Q12809 whole entry): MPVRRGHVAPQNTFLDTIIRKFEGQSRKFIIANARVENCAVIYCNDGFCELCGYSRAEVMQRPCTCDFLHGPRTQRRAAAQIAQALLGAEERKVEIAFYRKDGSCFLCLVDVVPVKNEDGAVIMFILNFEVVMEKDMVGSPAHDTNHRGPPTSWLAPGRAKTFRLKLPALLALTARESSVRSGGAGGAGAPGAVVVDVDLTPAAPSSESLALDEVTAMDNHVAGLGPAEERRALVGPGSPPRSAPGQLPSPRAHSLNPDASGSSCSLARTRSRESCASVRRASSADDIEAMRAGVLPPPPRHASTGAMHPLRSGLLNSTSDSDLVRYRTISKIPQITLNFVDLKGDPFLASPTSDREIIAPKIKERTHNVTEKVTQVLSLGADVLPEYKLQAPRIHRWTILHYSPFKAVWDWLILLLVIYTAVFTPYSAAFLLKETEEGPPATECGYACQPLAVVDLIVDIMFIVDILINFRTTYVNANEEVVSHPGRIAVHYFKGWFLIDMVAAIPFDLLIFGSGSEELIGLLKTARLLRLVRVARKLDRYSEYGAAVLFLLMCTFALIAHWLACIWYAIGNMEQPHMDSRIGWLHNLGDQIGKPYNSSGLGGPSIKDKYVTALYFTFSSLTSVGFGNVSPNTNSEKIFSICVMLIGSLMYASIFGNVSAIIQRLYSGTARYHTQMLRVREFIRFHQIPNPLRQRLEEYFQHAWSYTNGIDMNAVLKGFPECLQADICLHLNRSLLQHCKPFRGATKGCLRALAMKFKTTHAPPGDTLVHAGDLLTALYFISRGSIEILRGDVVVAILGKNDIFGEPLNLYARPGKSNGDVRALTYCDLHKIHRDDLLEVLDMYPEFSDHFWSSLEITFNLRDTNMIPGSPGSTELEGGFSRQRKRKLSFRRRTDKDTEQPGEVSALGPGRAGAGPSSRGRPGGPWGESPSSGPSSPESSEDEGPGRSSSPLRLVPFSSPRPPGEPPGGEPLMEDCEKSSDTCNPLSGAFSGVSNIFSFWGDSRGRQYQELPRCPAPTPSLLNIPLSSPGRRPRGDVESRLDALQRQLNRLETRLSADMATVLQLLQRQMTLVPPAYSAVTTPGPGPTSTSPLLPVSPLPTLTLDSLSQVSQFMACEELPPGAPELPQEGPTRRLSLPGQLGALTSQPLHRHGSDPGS
Cytochrome P450 3A4, sequence (P08684 whole entry): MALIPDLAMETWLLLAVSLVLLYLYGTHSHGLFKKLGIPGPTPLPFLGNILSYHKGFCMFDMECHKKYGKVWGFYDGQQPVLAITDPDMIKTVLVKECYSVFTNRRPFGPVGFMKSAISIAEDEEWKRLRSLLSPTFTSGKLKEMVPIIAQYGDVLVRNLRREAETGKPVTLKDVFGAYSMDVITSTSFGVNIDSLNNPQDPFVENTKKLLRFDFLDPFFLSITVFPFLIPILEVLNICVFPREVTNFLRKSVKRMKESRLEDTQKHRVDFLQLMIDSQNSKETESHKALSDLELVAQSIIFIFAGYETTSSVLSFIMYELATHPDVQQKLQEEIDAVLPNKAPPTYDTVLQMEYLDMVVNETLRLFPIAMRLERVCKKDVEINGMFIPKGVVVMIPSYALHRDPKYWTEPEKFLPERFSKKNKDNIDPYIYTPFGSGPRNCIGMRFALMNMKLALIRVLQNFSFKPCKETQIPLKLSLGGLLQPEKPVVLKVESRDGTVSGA
Histamine H2 receptor, sequence (P25021 whole entry): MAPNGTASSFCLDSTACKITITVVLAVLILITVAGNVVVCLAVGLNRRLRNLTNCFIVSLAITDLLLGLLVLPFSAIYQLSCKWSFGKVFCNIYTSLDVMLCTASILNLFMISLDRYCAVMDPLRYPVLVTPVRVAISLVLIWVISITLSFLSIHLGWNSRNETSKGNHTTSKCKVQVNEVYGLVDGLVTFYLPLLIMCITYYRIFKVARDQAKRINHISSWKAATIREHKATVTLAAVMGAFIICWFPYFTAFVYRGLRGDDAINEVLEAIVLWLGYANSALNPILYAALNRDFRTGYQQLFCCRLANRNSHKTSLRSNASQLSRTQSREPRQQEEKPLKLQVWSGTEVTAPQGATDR
Cytochrome P450 2C19, sequence (P33261 whole entry): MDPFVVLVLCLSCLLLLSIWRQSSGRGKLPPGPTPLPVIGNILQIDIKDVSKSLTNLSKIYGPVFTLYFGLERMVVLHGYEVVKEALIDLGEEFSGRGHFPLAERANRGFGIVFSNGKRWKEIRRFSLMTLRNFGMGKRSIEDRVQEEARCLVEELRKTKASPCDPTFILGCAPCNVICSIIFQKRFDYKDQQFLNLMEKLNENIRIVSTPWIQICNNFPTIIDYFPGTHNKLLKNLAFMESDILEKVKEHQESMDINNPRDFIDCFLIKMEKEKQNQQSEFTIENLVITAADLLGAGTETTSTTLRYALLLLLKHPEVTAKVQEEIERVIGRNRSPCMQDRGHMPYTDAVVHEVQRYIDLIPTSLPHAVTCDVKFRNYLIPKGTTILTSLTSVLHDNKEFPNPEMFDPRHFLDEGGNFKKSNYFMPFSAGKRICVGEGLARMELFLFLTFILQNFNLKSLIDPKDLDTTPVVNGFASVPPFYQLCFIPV
Histamine H4 receptor, sequence (Q9H3N8 whole entry): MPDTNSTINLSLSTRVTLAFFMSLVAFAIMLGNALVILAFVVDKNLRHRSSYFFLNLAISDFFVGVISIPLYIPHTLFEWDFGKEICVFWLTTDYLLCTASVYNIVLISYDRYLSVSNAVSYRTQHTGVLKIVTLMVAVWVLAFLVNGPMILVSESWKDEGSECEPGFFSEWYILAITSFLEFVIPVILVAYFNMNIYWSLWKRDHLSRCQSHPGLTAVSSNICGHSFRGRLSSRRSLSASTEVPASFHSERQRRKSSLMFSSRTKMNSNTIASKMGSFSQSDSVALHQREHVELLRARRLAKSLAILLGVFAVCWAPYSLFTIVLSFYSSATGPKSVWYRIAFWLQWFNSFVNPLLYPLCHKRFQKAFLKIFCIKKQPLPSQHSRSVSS
Cytochrome P450 2C9, sequence (P11712 whole entry): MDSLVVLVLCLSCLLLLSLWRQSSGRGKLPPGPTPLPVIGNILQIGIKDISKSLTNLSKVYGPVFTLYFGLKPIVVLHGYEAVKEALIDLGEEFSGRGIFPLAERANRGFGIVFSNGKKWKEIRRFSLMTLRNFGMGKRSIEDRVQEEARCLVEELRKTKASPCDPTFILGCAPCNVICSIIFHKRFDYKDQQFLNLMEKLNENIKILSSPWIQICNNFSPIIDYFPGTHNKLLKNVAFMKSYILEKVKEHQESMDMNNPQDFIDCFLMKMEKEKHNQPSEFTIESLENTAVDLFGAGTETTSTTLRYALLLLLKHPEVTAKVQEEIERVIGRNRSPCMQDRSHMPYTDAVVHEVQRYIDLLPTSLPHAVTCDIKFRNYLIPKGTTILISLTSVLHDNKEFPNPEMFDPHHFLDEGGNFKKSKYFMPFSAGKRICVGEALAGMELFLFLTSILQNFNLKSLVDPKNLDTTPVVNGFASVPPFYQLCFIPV
Cytochrome P450 2D6, sequence (P10635 whole entry): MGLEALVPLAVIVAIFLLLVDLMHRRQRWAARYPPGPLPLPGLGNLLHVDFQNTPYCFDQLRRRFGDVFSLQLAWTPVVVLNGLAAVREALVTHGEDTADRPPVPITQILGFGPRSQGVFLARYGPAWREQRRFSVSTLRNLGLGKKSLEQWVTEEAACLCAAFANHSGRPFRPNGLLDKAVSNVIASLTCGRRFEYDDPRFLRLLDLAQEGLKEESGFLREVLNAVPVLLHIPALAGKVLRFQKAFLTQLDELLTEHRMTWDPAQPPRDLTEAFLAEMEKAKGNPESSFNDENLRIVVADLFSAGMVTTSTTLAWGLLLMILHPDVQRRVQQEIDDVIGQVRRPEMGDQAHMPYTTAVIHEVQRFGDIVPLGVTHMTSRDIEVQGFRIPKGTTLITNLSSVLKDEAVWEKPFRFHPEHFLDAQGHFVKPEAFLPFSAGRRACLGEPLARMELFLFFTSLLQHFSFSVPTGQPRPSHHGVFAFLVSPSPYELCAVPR

O=c1c2ccccc2c(Cc2ccc(Cl)cc2)nn1C[C@H]1CCCN1CCCCc1ccc(OCCCN2CCCCCC2)cc1 [GSK-1004723]
Stability (Hepatocyte): Unstable | clearance [1]: 30 mL/min/kg | IC50 (Cytochrome P450 2C19): > 3 µM | Ki (Histamine H1 receptor [2]): 0.01 µM | inhibition (INH) [3]: Active | LBF (Canis familiaris): 87% | Vd [4]: 22 L/kg | Time (Cavia porcellus): 72 h | Ki [5]: 0.0316 µM | IC50 (Histamine H4 receptor): 10 µM | Ki [6]: 0.0398 µM | IC50 (Cytochrome P450 2C9): > 3 µM | IC50 (Histamine H2 receptor): 10 µM | IC50 (Cytochrome P450 3A4): 0.3 µM | Vd [7]: 3.9 L/kg | Stability (Liver microsomes [8]): Stable | dose excreted at 24 h [9]: < 1% | Kp [10]: 0.6 | LBF (Rattus norvegicus): 35% | half-life [11]: 9.4 h | IC50 [12]: 0.0501 µM | Stability (Liver): Stable | Activity (Heart): Non-toxic | Stability (Liver microsomes [13]): Stable | bioavailability [14]: 4% | IC50 (Cytochrome P450 2D6): 0.04 µM | Kb (Histamine H1 receptor [15]): 0.000794 µM | bioavailability [16]: 19% | IC50 (Cytochrome P450 1A2): > 3 µM | half-life [17]: 2.2 h | clearance [18]: 27 mL/min/kg

CN1CCCC(n2nc(Cc3ccc(Cl)cc3)c3ccccc3c2=O)CC1.Cl (racemic) [AZELASTINE HYDROCHLORIDE]
logD [19]: 2.25 | solubility [20]: 144 µg/mL
